# Key:
# [1] = Partition coefficient, log P between n-octanol and phosphate buffer at pH 7.4; assay type: physicochemical
# [2] = tested on: Jejunum; test: Drug uptake in Wistar rat jejunum blood vessel assessed as rate of drug appearance at 100 uM at pH 6.4 by in-situ single-pass perfusion method; assay type: ADME, tissue-based; details: in vivo, pH 6.4, 100 µM
# In short: (§1)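 Rats fasted 18–24 h, anesthetized with intraperitoneal pentobarbital. Isolated cannulated jejunal segment kept at 37°C in Krebs–Henseleit buffer with 3% BSA and 10 mM glucose. Vascular perfusion with Krebs–Henseleit (pH 7.4) at 2.5 ml/min. Lumen perfused at 0.2 ml/min with phosphate buffer (pH 5.4, 6.4 or 7.4) containing 100 µM drug plus FD-4. Luminal and vascular samples assayed by HPLC (UV 258 nm). Parameters normalized to 10 cm intestine. Mean ± S.D., n = 3–6.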
# [3] = tested on: Jejunum; test: Drug uptake in Wistar rat jejunum lumen assessed as rate of drug appearance at 100 uM by in-situ single-pass perfusion method; assay type: ADME, tissue-based; details: in vivo; in short: as §1
# [4] = tested on: Jejunum; test: Apparent absorption clearance in Wistar rat jejunum at 100 uM at pH 6.4 by in-situ single-pass perfusion method; assay type: ADME, tissue-based; details: in vivo; in short: as §1
# [5] = tested on: Jejunum; test: Intracellular drug level in Wistar rat jejunum at 100 uM at pH 6.4 by in-situ single-pass perfusion method; assay type: ADME, tissue-based; details: in vivo; in short: as §1
# [6] = tested on: Jejunum; test: Drug uptake in Wistar rat jejunum blood vessel assessed as rate of drug appearance at 100 uM by in-situ single-pass perfusion method; assay type: ADME, tissue-based; details: in vivo; in short: as §1
structure (smiles),measurement,setting,value
O=C(O)CN1C[C@@H](c2cccs2)SC[C@H](N[C@@H](CCc2ccccc2)C(=O)O)C1=O [TEMOCAPRILAT],logD,[1],2.5
same,Drug uptake,[2],0.193 nmol/min
same,Drug uptake,[3],2.25 nmol/min
same,CL(app),[4],1.87 µL/min
same,Drug uptake,[5],2.99 nmol/g
same,Drug uptake,[6],1.22 nmol/min
